Screening results (PubChem BioAssay)
Sampled rows, rich in hits. Any-hit rate of the full collection: about 2.7%.
OX1R antag-1: antagonists of human orexin 1 receptor (OX1R); Orexin/Hypocretin receptor type 1 (Homo sapiens), O43613; actives 1.8% (n = 330,000); OX1R-expressing cells, FRET antagonist read-out; inhibition, % at 6.6 µM; in the data active means inhibition mostly above about 38%, no sharp cut-off; inactive means mostly below about 40%;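 further: 0% = agonist challenge alone and 100% = reference antagonist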
OXTR ag: human OXTR agonists, primary screen, fluorescence, CHO-OTR cells, Fluo-8 calcium; Oxytocin receptor (Homo sapiens), P30559; Fluo-8 calcium fluorescence; normalized: DMSO 0%, oxytocin 100%; activation, % at 3 µM; actives 0.32% (n = 320,000); AID 2435, 2010;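 active means activation above the mean of all tested compounds plus 3 SD, cutoff set per screening run, cut at about 20% in these data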;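 further: peak over basal fluorescence ratio from a 100 s FLIPR kinetic read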
OX1R antag-2: OX1R (HCRTR1) antagonists, primary screen, fluorescence, CHO/OX1R cells, Fluo-8 calcium, orexin A. Orexin/Hypocretin receptor type 1 (Homo sapiens), O43613. Fluo-8 calcium fluorescence. inhibition, % at 5 µM. actives 0.43% (n = 330,000). AID 434989, 2010;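 active means inhibition above its plate's threshold, mean inhibition of all tested compounds on the plate plus 3 SD, cut at about 37% in these data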;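 further: 0% = orexin A challenge wells and 100% = SB-334867-A antagonist wells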
V1R ag counter: agonists of human V1a receptor, primary screen, counter-screen for OXTR agonist project, fluorescence, CHO-V1R cells | Fluo-8 calcium fluorescence, agonist mode; 0% DMSO, 100% 3 nM vasopressin | activation, % at 3 µM | actives 0.25% (n = 320,000);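 active means activation above the mean activation of all tested compounds plus 3 SD, per screening run, cut at about 20% in these data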;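 further: signal is peak over basal fluorescence ratio across a 100 second FLIPR read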
Target sequence (P37288 whole entry, looked up): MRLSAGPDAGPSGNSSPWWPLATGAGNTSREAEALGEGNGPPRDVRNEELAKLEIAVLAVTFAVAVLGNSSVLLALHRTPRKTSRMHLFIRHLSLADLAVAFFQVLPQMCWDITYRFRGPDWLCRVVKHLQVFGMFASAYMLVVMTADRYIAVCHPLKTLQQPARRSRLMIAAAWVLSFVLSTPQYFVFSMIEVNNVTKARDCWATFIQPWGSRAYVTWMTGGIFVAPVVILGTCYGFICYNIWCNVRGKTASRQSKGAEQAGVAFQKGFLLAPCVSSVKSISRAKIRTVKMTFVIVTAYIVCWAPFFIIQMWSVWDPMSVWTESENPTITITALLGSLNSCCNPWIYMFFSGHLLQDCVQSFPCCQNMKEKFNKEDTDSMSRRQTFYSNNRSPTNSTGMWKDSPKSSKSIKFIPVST
OXTR potentiate: human OXTR potentiators, primary screen, fluorescence, CHO-OTR cells, Fluo-8 calcium | actives 0.061% (n = 320,000) | Fluo-8 calcium fluorescence, potentiator mode; 0% = oxytocin EC15, 100% = EC100 | Oxytocin receptor (Homo sapiens), P30559 | activation, % at 3 µM;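 active means activation above that plate's cutoff, the mean activation of tested compounds plus 3 SD, cut at about 6.6% in these data, passing the limit was not always enough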;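 further: 100% uses oxytocin at 75 nM as the full agonist control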
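Material: CHO-OTR cells, human receptor; compound dosing: single dose, 3.0 µM nominal final compound concentration; schedule: 6 min compound pre-incubation at room temperature, 100 s kinetic read; measured by: kinetic Fluo-8 calcium fluorescence; read-out basis: % activation vs EC15 and EC100 oxytocin; controls: EC15 oxytocin alone as 0%, 75 nM oxytocin as 100%; replicates: singlicate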
CHO parental Ca: ATP-evoked calcium signal inhibitors, parental CHO, primary screen, counter-screen for OX1R antagonist project, cell-based, fluorescence, Fluo-8 calcium dye | parental CHO-K1, ATP-induced calcium, Fluo-8 fluorescence | actives 0.63% (n = 330,000) | inhibition, % at 5.6 µM;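 active means inhibition above that plate's mean sample inhibition plus 3 SD, cut at about 26% in these data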;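 further: 0% = ATP-challenged DMSO wells and 100% = DMSO wells without ATP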
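Material: parental CHO cells / Compound: single nominal dose of 5.6 µM per compound / Signal: Fluo-8 fluorescence / Replicates: singlicate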
OX1R Fluo8 conf: OX1R (HCRTR1) antagonists, confirmation, fluorescence, CHO/OX1R cells, Fluo-8 calcium, orexin A; shares compounds with OX1R antag-2; actives 38% (n = 1,100); AID 492963, 2010; inhibition, % at 5 µM; orexin A calcium Fluo-8 fluorescence; in the data active means inhibition above about 29%;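 further: 0% = agonist challenge alone and 100% = reference antagonist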
CHO Ca counter: ATP-evoked calcium inhibition in parental CHO, counter-screen for OX1R antagonist project, cell-based, fluorescence, CHO-K1, triplicate | shares compounds with OX1R antag-2 | ATP-induced calcium, Fluo-8 fluorescence | inhibition, % at 5.6 µM | actives 9.3% (n = 1,100) | AID 492965, 2010;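 active means inhibition above a per-plate limit, the mean inhibition of that plate's test compounds plus 3 SD, cut at about 25% in these data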;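 further: 0% = ATP challenge with DMSO and 100% = DMSO without ATP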
An asterisk follows results filed as active; nt = no result given.

SMILES	OX1R antag-1	OXTR ag	OX1R antag-2	V1R ag counter	OXTR potentiate	CHO parental Ca	OX1R Fluo8 conf	CHO Ca counter
CCC(=O)c1ccccc1OCCCCn1cncn1	-2	-1	-7	1	0	-2	nt	nt
Cc1ccccc1C(=O)N1CCN(c2ccc(NC(=O)CSc3ccc(Cl)cc3)cc2)CC1	23	13	13	11	-8	31*	nt	nt
CC(c1ccon1)N(C)C(=O)CCc1nnc(C2(c3ccc(Cl)cc3)CCC2)o1 (stereo unspecified)	0	0	-23	0	3	0	nt	nt
CCC(=O)N1c2ccc(S(=O)(=O)CCC(=O)N3CCN(c4ccccc4F)CC3)cc2CC1C (stereo unspecified)	2	5	-21	5	-5	-16	nt	nt
CC(=O)c1c(C)[nH]c(C(=O)CN2CCN(S(=O)(=O)c3ccc(C(C)C)cc3)CC2)c1C	2	13	38	14	-11	-17	7	9
COc1cccc(CNC(=O)CCCc2c[nH]c3ccccc23)c1	28	1	-20	2	-12	-12	nt	nt
CCOc1ccccc1NC(=O)c1cc(S(=O)(=O)NCc2ccco2)ccc1F	33	-3	40*	-1	-13	-5	3	-7
CCC[C@@H](NS(=O)(=O)c1ccc(C)cc1)C(=O)Oc1ccc2c3c(c(=O)oc2c1)CCC3	6	1	23	5	-6	24	39*	-21
Cc1ccnc(NC(=O)c2cc([N+](=O)[O-])cc([N+](=O)[O-])c2)c1	17	0	-17	0	-5	-7	nt	nt
O=C(Nc1cccnc1)c1ccc(COc2cc(Cl)ccc2Cl)o1	35	4	0	7	-22	-10	nt	nt
O=[N+]([O-])c1ccc(OC(F)F)c(/C=N/n2cnnc2)c1	56	1	2	0	8	6	nt	nt
Cc1cc(NC(=O)OC2CCCCC2)ccc1[N+](=O)[O-]	32	-1	-17	2	-10	-6	nt	nt
CCOc1ccc(-c2c(C(=O)N/N=C(\C)c3cccs3)nnn2-c2nonc2N)cc1	19	4	-18	11	-6	-15	nt	nt
CCOc1ccc(NC(=O)Nc2ccc3c(c2)N(C)C(=O)CS3)cc1	14	3	-13	10	-10	19	nt	nt
COc1cccc2cc(-c3nc(-c4cccs4)cs3)c(=O)oc12	32	-1	39	2	-11	-5	69*	-7
Cc1ccc(C)c(NS(=O)(=O)c2cc(C(=O)NCCSC3CCCCC3)ccc2C)c1	17	-2	51*	1	-6	-9	-1	-15
CCNC(=S)N(Cc1ccc2c(c1)OCO2)C1CC(=O)N(c2ccc(F)cc2)C1=O (stereo unspecified)	59	13	57*	16	-22	16	1	-4
NC(=O)c1ccsc1NC(=O)COC(=O)/C=C/c1ccccc1[N+](=O)[O-]	24	10	57*	6	-10	-3	25	-8
O=C(Cn1cnc2c(OCc3ccccc3)ncnc21)NCc1ccccn1	2	0	-1	0	-4	-7	nt	nt
O=C(Nc1ccc(S(=O)(=O)N2CCc3ccccc32)cc1)c1ccc2c(c1)OCO2	20	4	25	4	-10	19	10	8
Cc1nc2ccccc2c2oc(C(=O)N3CCC(C)CC3)cc12	14	-1	-41	0	-1	-24	nt	nt
CC(C)NC(=O)C1CCN(C2CCN(CC3CC=CCC3)CC2)CC1 (stereo unspecified)	8	0	76*	0	-4	-4	3	-1
OC1COC(O)C(O)C1O (stereo unspecified)	11	-1	-6	1	-5	6	nt	nt
CCOC(=O)c1c(C)[nH]c(C)c1S(=O)(=O)N1CCN(c2ccc(F)cc2)CC1	19	1	-15	0	-5	-11	nt	nt
CN1/C(=C/C(=O)CSc2ccccc2C(=O)O)C(C)(C)c2ccccc21	13	2	14	2	2	5	nt	nt
SMILES	OX1R antag-1	OXTR ag	OX1R antag-2	V1R ag counter	OXTR potentiate	CHO parental Ca	OX1R Fluo8 conf	CHO Ca counter
Cc1ccc(S(=O)(=O)N2CCC(C(=O)OCCOc3ccccc3)CC2)cc1C	15	0	-19	2	-12	-5	nt	nt
N#Cc1ccc(CN2CCN(C(=O)c3cc(C4CC4)nn3-c3ccccc3)CC2)cc1	-2	-1	-10	1	-7	-16	nt	nt
O=C1C(=O)N(C/C=C/c2ccccc2)c2ccccc21	1	-2	-11	-2	0	-16	nt	nt
COc1cc(CNc2ccc(S(N)(=O)=O)cc2)ccc1OCC(=O)NC1CCCCC1	21	-2	-17	-1	-9	-13	nt	nt
NS(=O)(=O)c1ccc2nc(-c3ccccc3)c(-c3ccccc3)nc2c1	18	-1	-24	-1	-5	-3	nt	nt
CCCCOc1ccc(S(=O)(=O)Nc2cc(OC)ccc2OC)cc1	15	3	51*	2	-7	17	3	5
COc1ccc(CNc2cc(NCCCO)c([N+](=O)[O-])c3nonc23)cc1	38	0	-12	0	-7	-11	nt	nt
NCCCC[C@H]1NC(=O)[C@H](CCC(=O)O)NC(=O)c2cc([N+](=O)[O-])cc(I)c2OCC[C@@H](C(N)=O)NC1=O	10	1	-3	1	6	-6	nt	nt
C=CCn1c(NCCc2ccccc2)nc2c1c(=O)n(C)c(=O)n2C	16	11	31	10	-14	12	10	13
CC(C)[C@H](NC(=O)c1ccccc1)C(=O)NC1=NCCS1	9	0	-2	-1	-3	-16	nt	nt
COc1cc(C)ccc1OCC(=O)OCC(=O)c1[nH]c(C)c(C(C)=O)c1C	5	6	11	7	-9	-4	nt	nt
CCN1CCN(C(=O)c2ccc3c(=O)n(CCc4ccccc4)c(=O)[nH]c3c2)CC1	13	2	-10	1	2	-12	nt	nt
CCNc1nc(OCCNS(=O)(=O)c2cc(C)ccc2C)nc(N(C)C)n1	40	0	-8	1	-8	-3	nt	nt
Cc1ccc2c(c1)c1c3n2CCCNC3CCC1 (stereo unspecified)	7	15	-7	4	-2	2	nt	nt
